Only some compounds are listed: those with a hit (about 7.1% of all), similar ones and a draw of the others.
bCat KO growth: primary screen for growth suppressors in beta-catenin knockout HCT116 cells (colon tumor, human) | HCT116 beta-catenin knockout viability, CellTiter-Glo, 60 h; active compounds read low | AID 818, 2007 | viability, % at 10 µM | actives 1.5% (n = 140,000);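 active = viability at or under a set limit, the compound median less 4 SD, cut at about 6% in these data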;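 also: 0% = Hyamine 1622 control at 20 µM and 100% = untreated cell control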
Cav32 inh: Cav3.2 calcium influx blockers – cell-based, Fluo-4 calcium fluorescence, FDSS, MLSMR library, primary screen; Cav3.2-expressing cells; active compounds read low; B-score at 10 µM; actives 4% (n = 100,000); AID 449739, 2010;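 active = single-dose well whose peak fluorescence ratio is a statistical outlier from its plate by either plate-standardised score or position-corrected B-score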
Fibroblast inh: antiproliferative effect on LL 47 fibroblasts – human, LL 47 cells, CellTiter-Glo luminescence, primary screen | LL 47 human lung fibroblast viability, ATP luminescence; active compounds read low | viability, % at 10 µM | actives 1.1% (n = 85,000) | AID 719, 2007;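 active = viability at or below 50% in the single dose screen; inactive = viability above 50%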;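 also: compound exposure lasted 72 h before the ATP readout; 100% = median luminescence of untreated cell-only wells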
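test system = LL 47 human lung fibroblasts | amount = 1,150 fibroblasts seeded per well | medium = 15% FBS in IMEM | times = overnight cell rest, 72 h compound treatment at 37 °C | measured by = CellTiter-Glo luminescence measuring cellular ATP | read-out = viability percentage against median untreated-cell control | benchmarks = cell-only wells, no compound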
H69AR growth 86K: proliferation blockers of H69AR lung cancer cells, primary screen, cell-based, human, 86K library. H69AR lung tumor viability, ATP luminescence, 72 h; active compounds read low. viability, % at 10 µM. actives 6% (n = 85,000);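 active = viability at or below 40%; inactive = viability above 40%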;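 also: multidrug resistant small cell line overexpressing MRP-1 efflux transporter; 100% = mean luminescence of untreated control wells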
HUVEC inhibit: inhibitors of HUVEC proliferation, primary screen, cell-based, 384-well; CellTiter-Glo luminescence, 72 h; active compounds read low; viability, % at 10 µM (by protocol); actives 1.1% (n = 86,000); AID 648, 2007;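 active = viability at or below 30%; inactive = viability above 30%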;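 also: 100% = median luminescence of DMSO-only cell control wells on each plate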
PTEN del growth: growth suppression of PTEN-null HCT116, primary screen, cell-based, CellTiter-Glo | HCT116 PTEN-null viability, 60 h; active compounds read low | viability, % at 10 µM | actives 1.2% (n = 140,000) | AID 827, 2007;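 active = viability at or below a set limit, 4 SD under the median of all tested compounds, cut at about 3.7% in these data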;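 also: PTEN knockout HCT116 line with beta catenin targeted HCT116 as companion control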
Starred values were filed as active, the others as inactive; . = no result shown.

SMILES | bCat KO growth | Cav32 inh | Fibroblast inh | H69AR growth 86K | HUVEC inhibit | PTEN del growth
COc1cc(NS(C)(=O)=O)c(OC)cc1NC(=O)c1cccc(F)c1 | 94 | -0.41 | 115 | 91 | 94 | 98
COc1c2c(nc3occc13)C(CCC(C)(C)O)(OC)C(O)CC2 (stereo not drawn) | 92 | -1 | 102 | 90 | 93 | 92
COC(=O)C1C/C(=N\NS(=O)(=O)c2ccc(C)cc2)c2ccsc2C1 (stereo not drawn) | 91 | . | . | . | . | 101
CC(Sc1ccc(Cl)cc1)C(=O)NCc1ccc2c(c1)OCO2 (stereo not drawn) | 87 | -5.8* | 106 | 100 | 99 | 88
Cc1ccc(S(=O)(=O)/N=C2/C=C(Sc3ncn[nH]3)C(=O)c3ccccc32)cc1 | 31 | . | . | . | . | 67
O=C(NCC1CCS(=O)(=O)C1)Oc1ccccc1 (stereo not drawn) | 82 | . | 97 | 98 | 91 | 87
N#Cc1ccc(NC(=O)Nc2ccc(Cl)cc2)cc1 | 4.0* | -0.2 | 39* | 7.1* | 35 | 3.4*
O=C(CCCCCCN1C(=O)c2ccccc2C1=O)N1CCC(c2ccccc2)C1 (stereo not drawn) | 84 | -4.3* | 118 | 69 | 93 | 85
CCn1c(CC(=O)Nc2cccc(OC)c2)nnc1SCC(=O)Nc1nccs1 | 88 | -5* | 104 | 83 | 94 | 95
CCOc1ccc(NC(=O)CN2CCN(CC(=O)Nc3ccc(F)cc3)CC2)cc1 | 93 | 0.55 | 89 | 30* | 98 | 95
CCN(CC)c1ccc(/C=C2\C(=O)N(c3ccc([N+](=O)[O-])cc3)N=C2N2CCOCC2)cc1 | . | . | 104 | 105 | 94 | .
Cc1cc(Cl)ccc1NC(=O)CSc1nnc(Cc2cccs2)n1Cc1ccco1 | 78 | -7.6* | 87 | 76 | 90 | 79
COc1ncccc1-c1nnn(-c2ccc(F)cc2)n1 | . | 0.31 | . | . | . | .
COCC(=O)n1nc(-c2ccc(Cl)cc2)nc1NCc1ccc(F)cc1 | 68 | -0.24 | 79 | 33* | 58 | 75
Cc1ccc(O)c(/C=N/NC(=O)C2=NNC(c3ccccc3)(c3ccccc3)C2)c1 | 9 | -3 | 12* | 37* | 4.0* | 7
Cc1ccc(CNC(=O)[C@H]2C[C@@H]2[C@H](NP(=O)(c2ccccc2)c2ccccc2)c2ccccc2)o1 | 75 | -2 | . | . | . | 71
N#C/C(=C/c1ccc(Sc2nc3ccccc3[nH]2)o1)c1cccc(Br)c1 | 55 | -2.1 | 90 | 66 | 52 | 27
CC1CCN(c2ccc(C(=O)NCc3ccco3)cc2[N+](=O)[O-])CC1 | 83 | . | . | . | . | 74
Cc1ccc2nc(NC(=O)c3cccc(-c4cc5ccccc5oc4=O)c3)sc2c1 | 3.0* | 0.071 | . | . | . | 2.2*
Cc1nnc2sc(-c3cc4ccccc4o3)nn12 | . | . | 108 | 91 | 99 | .
COc1ccccc1N1CCN(C(=O)c2oc3ccccc3c2C)CC1 | . | . | 87 | 18* | 58 | .
CN(C)CCCN1c2ccccc2Sc2ccc(C(F)(F)F)cc21 | 11 | -0.47 | 41* | 1.5* | 47 | 13
COc1ccc(-n2ncc3c(SCC(=O)N4CCN(c5ccccc5OC)CC4)ncnc32)cc1 | 60 | . | 96 | 23* | 58 | 43
Cc1ccc(C)c(N/N=C2\CCCNC2=O)c1 | 88 | . | . | . | . | 87
CC(C)(C)OC(=O)NCCCCCc1nnc(SCC(=O)Nc2cccc(Cl)c2)o1 | 83 | -7.3* | 95 | 88 | 89 | 83
SMILES | bCat KO growth | Cav32 inh | Fibroblast inh | H69AR growth 86K | HUVEC inhibit | PTEN del growth
Cc1ccccc1NC(=O)C1C2CCC(O2)C1C(=O)O (stereo not drawn) | 79 | -0.21 | 96 | 95 | 85 | 80
CCCCCCOC(=O)C(C#N)c1nc2ccccc2nc1N1CCN(CC)CC1 (stereo not drawn) | 107 | -3 | 84 | 88 | 4.3* | 98
CCOC(=O)Cn1c(=S)[nH]c2c(oc3ccc(Cl)cc32)c1=O | 91 | 0.52 | 99 | 98 | 91 | 101
Nc1nc(NC(=O)c2cccc(S(=O)(=O)N3CCCCCC3)c2)nc(-c2ccccc2)n1 | 107 | -2.3 | 25* | 5.3* | 63 | 89
CN(C)c1ccc(C=C(c2nnnn2-c2ccccc2)c2nnnn2-c2ccccc2)cc1 | 87 | . | . | . | . | 80
COc1ccc(-c2[nH]c(-c3ccc(F)cc3)nc2SCC(=O)NCc2ccco2)cc1OC | 87 | 0.52 | 96 | 39* | 83 | 97
Cc1ccc(C(C)NC(=O)c2c(C)noc2C)cc1C (stereo not drawn) | 93 | -3.8* | 103 | 98 | 95 | 97
CC(C)N(Cc1nc(-c2ccccc2)no1)C(=O)C1CCCCC1 | 78 | -2 | 100 | 89 | 101 | 70
COc1cccc(C2=NOC(C(=O)NCc3ccco3)C2)c1 (stereo not drawn) | 61 | . | 95 | 36* | 73 | 50
CCN(CC)CC(=O)N1c2ccccc2Sc2ccc(Cl)cc21 | 87 | -0.38 | 98 | 68 | 96 | 90
O=C(CCCCCN1C(=O)CCC1=O)Nc1ccc(Cl)c(C(F)(F)F)c1 | 82 | -0.23 | 108 | 94 | 118 | 73
O=S(=O)(Nc1cc(Cl)ccc1N1CCCCC1)c1cccs1 | 64 | -5.7* | 87 | 86 | 101 | 75
CCN(CC)CCNc1nc(-c2ccccc2)c2c(c1C#N)CC(C)(C)OC2 | 76 | -3.7* | 97 | 54 | 101 | 72
C=CCN1C(=O)C2(/C(=C(\O)c3ccc4c(c3)OCCO4)C(=O)C(=O)N2CCCOC)c2ccccc21 (stereo not drawn) | 92 | 1.8 | 99 | 97 | 98 | 95
CCOC(=O)N1CCN(C(=O)c2ccc(Cl)c(S(=O)(=O)Nc3ccccc3)c2)CC1 | 94 | 2.4 | 104 | 32* | 95 | 91
COc1ccc(CCNC(=O)c2ccc(CNS(=O)(=O)c3cc(C)ccc3C)cc2)cc1OC | 63 | -2 | . | . | . | 60
O=C(Nc1ccc(Cl)cc1)[C@@H]1[C@@H]2C(=O)N(c3ccc(Cl)cc3)C(=O)[C@@H]2[C@H]2C=CC=NN21 | 99 | -5.8* | 93 | 93 | 85 | 93
N=c1n(CCO)c2ccccc2n1CCOc1ccc(Cl)cc1Cl | 1.7* | -1.7 | 58 | 20* | 2.1* | 1.6*
CN(C)c1ccc(C2CC(c3ccccc3)=Nc3nc(-c4ccccc4)cn32)cc1 (stereo not drawn) | 86 | . | . | . | . | 77
Cc1cccc(N2C(N)=C(C#N)C(C#N)(C#N)C2c2ccccc2)c1 (stereo not drawn) | 97 | . | 87 | 64 | 108 | 70
Cc1cccc(N2CCN(C(=O)Cc3cn(C)c4ccccc34)CC2)c1C | 29 | -4.9 | 89 | 18* | 71 | 26
CCn1c(Cc2ccccc2)nnc1SCC(=O)Nc1nccs1 | 91 | 0.17 | 106 | 62 | 103 | 93
Cc1cccc(-n2c(N)c(C(=O)NCCN3CCOCC3)c3nc4ccccc4nc32)c1 | 82 | -0.21 | 100 | 32* | 81 | 78
CCN(C(=O)CCc1nc(-c2ccc(OC)cc2)no1)c1cc(OC)ccc1OC | 37 | -6.5* | 104 | 83 | 100 | 36
